# Compound activity (PubChem)
# Shown are actives, neighbours in structure and some others; about 3% of the full set was active somewhere.
# T cruzi inh: blocks replication of Trypanosoma cruzi. hit rate 1.4% among 300,000. inhibition, % (test concentration not listed). T. cruzi beta-gal in NIH3T3, luminescence, 90 h. AID 1885;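 active = mean inhibition across valid replicates above about 55%, limit read from the data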;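 note: signal also drops with host cell toxicity which is not excluded here; 0% = plate median of DMSO wells and 100% = zero luminescence signal; higher percent means less beta-gal luminescence so fewer parasites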
#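 compound dosing = single 50 nL compound addition per well in DMSO | material = NIH/3T3 host cells with β-galactosidase reporter T. cruzi | input = 5,000 host fibroblasts per well | timing = ≥90 h infection period, 3 h prior cell attachment | read-out basis = percent inhibition of parasite-derived β-gal signal | detection = GalScreen β-gal luminescence, detergent lysis, 60 min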
# Yeast superoxide: lowers age-related superoxide in aged yeast cells | AID 2690 | superoxide response (% of plate mean), % at 10 µM | S. cerevisiae aged cells, superoxide DHE fluorescence; stronger effect = lower value | hit rate 0.18% among 330,000;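 active = superoxide response under a set limit, about three screen SD below normal, cut at about 65% in these data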;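 note: yeast aged for seven days with compound at 30 °C before DHE staining; 100% = average MFI of all compound-treated wells on the plate with controls excluded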
# HIF activator: HIF pathway transcriptional activation. U2OS HRE-luciferase reporter, luminescence; normalized: DMSO 0%, desferrioxamine 100%. hit rate 0.32% among 300,000. activation, % at 7.5 µM (by protocol);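 active = mean activation of at least 10% of the iron chelator positive control signal, with at least half of replicates also reaching 10%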
# CendR NRP1 mod: NRP-1/CendR interaction modulation; O14786; FAM-RPARPAR peptide binding to NRP-1, fluorescence polarization; inhibition, % at 25 µM; hit rate 0.85% among 360,000;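 active = inhibition or corrected inhibition above about 18%, plus a signal ratio from 0.5 to 1.5, limit read from the data, passing the limit was not always enough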
# AI-2 QS mod: modulates the Vibrio harveyi AI-2 quorum sensing system. Vibrio harveyi JMH597 AI-2 luminescence/OD600 ratio, 9 h; stronger effect = lower value; strain lacks LuxN and CqsS sensors; 0 = neutral-control median. activity change, % at 7.5 µM. hit rate 0.4% among 300,000; in the data active = activity change below about -75%, passing the limit was not always enough;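 note: luminescence divided by OD600 gain over 9 h not by final OD600 alone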
# V-ATPase pHluor: alters yeast V-ATPase proton transport. response, % at 10 µM. S. cerevisiae, pHLuorin cytosolic pH fluorescence. hit rate 0.37% among 350,000; in the data active = response mostly above about 7.3%, no sharp cut-off; inactive = mostly below about 5.4%; note: actives read high
# * marks the source's active call; other numbers are inactive results; nt = no result given.
SMILES,T cruzi inh,Yeast superoxide,HIF activator,CendR NRP1 mod,AI-2 QS mod,V-ATPase pHluor
COc1ccccc1C(=O)NC(=Nc1nc2ccccc2o1)NC(=O)c1ccccc1OC,71*,119,1,-8,17,2
O=C(O)c1ccc(N/N=C/c2cccc(F)c2)cc1,-14,103,1,-11,-79*,2
O=[N+]([O-])c1ccc(C2CCCC/C2=N/OCc2ccc(F)cc2)c([N+](=O)[O-])c1 (stereo unspecified),61*,96,-1,-5,16,-3
COc1ccc2nc(C)cc(SCC(=O)N/N=C/c3ccc(O)cc3O)c2c1,-2,97,22*,-19,47,1
O=C(Nc1ccc(S(=O)(=O)NCC2CCCO2)cc1)c1ccc(Cl)cc1[N+](=O)[O-] (stereo unspecified),-13,108,0,-1,3,-1
COc1ccc(CNC(=O)Cn2cc3c(n2)CCCCC3)cc1,9,109,0,4,22,-1
Cc1ccc(-c2nnn(CC(=O)N3c4ccccc4CCc4ccccc43)n2)cc1,58*,107,-1,-7,18,2
CCc1nc2c(OCc3ccccc3C)cccn2c1N(C)C(=O)CC(C)C,nt,nt,nt,-3,nt,nt
COC(=O)c1ccccc1S(=O)(=O)N1CCC(C(=O)OCc2ccc([N+](=O)[O-])cc2)CC1,5,93,0,25*,51,-1
O=c1[nH]c(=O)n(C2OC(CO)C(O)C2O)c2c1CCCC2 (stereo unspecified),nt,nt,nt,23*,nt,nt
Cc1cc(C)c[n+](-c2[nH]c(=O)sc2/C=N/NC([S-])=Nc2ccccc2)c1,-46,93,-1,47*,2,3
COc1ccc(OC)c(CCNC(=O)CCn2nc(C)c3c(C)n(-c4ccccc4)nc3c2=O)c1,14,113,0,-5,18,-2
Cc1ccnc(NC(c2ccsc2)c2ccc3ccc(C)nc3c2O)c1 (stereo unspecified),63*,95,1,10,5,-2
O=c1c2c3c(sc2nc(NCCOCCO)n1Cc1ccco1)CCCCC3,nt,104,1,-11,15,5
Cc1cccc(-c2cc(C(=O)Nc3ccc4c(c3)OCCO4)c3ccccc3n2)c1,37,93,0,9,7,3
CC(=O)n1cc(N(C(=O)CCl)c2ccc(Cl)cc2)c2ccccc21,66*,83,-4,-1,nt,1
CCC(C)c1ccc(NC(=O)c2ccco2)cc1 (stereo unspecified),-1,96,-1,-6,-6,-4
O=C(NCc1ccco1)C1CCN(S(=O)(=O)c2cccc([N+](=O)[O-])c2)CC1,4,102,0,28*,13,1
COc1cccc2[nH]c(=O)c(-c3ccccc3)cc12,-12,92,-11,7,22,-1
Cc1ccccc1NC(=O)Nc1ccccc1C(=O)NCc1ccccc1,-16,98,0,5,32,3
COc1ccc2c(c1)N(C)/C(=C/c1cccc[n+]1C)S2,56*,95,1,-16,9,0
COc1ccc(N2CC(C(=O)Nc3nnc(SCC(=O)c4ccccc4)s3)CC2=O)cc1 (stereo unspecified),7,118,nt,-8,8,-1
COc1ccc(-c2c[n+]3c(n2-c2ccc(C)cc2)CCCCC3)cc1,60*,100,0,-5,15,9
CC(Cl)C(=O)Nc1ccccc1C#N (stereo unspecified),-13,97,0,2,5,-2
CN(CC(=O)Nc1ccc(F)c(F)c1F)C(=O)C1CSC2(C)CCC(=O)N12 (stereo unspecified),nt,107,nt,12,nt,-1
SMILES,T cruzi inh,Yeast superoxide,HIF activator,CendR NRP1 mod,AI-2 QS mod,V-ATPase pHluor
O=C(NCc1cccs1)c1cc(-c2ccccc2)nn1CC1CC(c2cccc([N+](=O)[O-])c2)=NO1 (stereo unspecified),25,nt,0,30*,-3,-3
O=C(Nc1ccc2ccccc2n1)c1ccccc1Cl,-2,117,-4,4,2,0
COc1ccc(C2=Nc3ccccc3NC(=O)C2N(C(=O)c2cnc(C)cn2)c2ccc(N3CCOCC3)cc2)cc1 (stereo unspecified),nt,nt,nt,22*,nt,nt
Cc1cnc(C(=O)OCC(=O)N2CCC(C)CC2)cn1,nt,91,nt,23*,nt,0
CCN(CC)c1ccc(N=Cc2ccc([N+](=O)[O-])o2)cc1,49,92,1,-13,30,6
CC(C)(Oc1ccc(Cl)cc1)C(=O)OCn1nnc2ccccc2c1=O,2,101,1,-4,19,4
S=C(NCC1CCCO1)Nc1ccc(Cl)cc1 (stereo unspecified),-6,105,0,4,-11,-2
CC(C)NC(=O)c1cc(C2CCCCN2C(=O)c2ccc(C(C)C)cc2)on1 (stereo unspecified),nt,nt,nt,7,nt,nt
Cn1cc(C(=O)c2ccc(Cl)cc2Cl)cc1C(=O)N/N=C(\N)COc1ccccc1,4,82,0,36*,-60,-1
O=C(NC1CCCC1)C(c1ccncc1)N(Cc1ccco1)C(=O)c1ccc(-c2ccccc2)[nH]1 (stereo unspecified),56*,101,4,0,21,-3
CC(C)(C)C(=O)CSc1nnc(-c2cccs2)n1CC1CCCO1 (stereo unspecified),13,98,2,16,24,1
CCOc1ccc(-c2cc(C(=O)Nc3ccc4c(c3)OCCO4)c3ccccc3n2)cc1,20,101,1,56*,15,-6
COc1ccccc1/C=C1\SC(=S)N(CCC(=O)N2CCN(C)CC2)C1=O,9,87,1,7,-5,-1
COc1ccc(OC)c(NC(=O)CCc2nnc3ccc(NCc4ccco4)nn23)c1,8,115,17*,1,22,8
Cc1cccc(NC(=S)N/N=C/c2ccc([N+](=O)[O-])s2)c1,52,109,1,-51,-212*,4
COc1cccc(NC(=O)CSc2nnc(-c3cc(C)[nH]n3)n2N)c1,7,89,0,6,20,-1
CCOC(=O)/C(C(=O)Nc1ccccc1Cl)=C1/NC(C)(C)Cc2ccccc21,-1,85,0,-1,9,-4
Cc1ccc(C)c(N(CC(=O)N/N=C/c2ccc(-c3ccc([N+](=O)[O-])cc3)o2)S(=O)(=O)c2ccccc2)c1,72*,103,0,-101,30,6
CCN(CC1COc2ccccc2O1)C(=O)CN1C(=O)NC(C)(c2ccccc2)C1=O (stereo unspecified),nt,100,nt,4,nt,4
OC(CN1CCN(Cc2ccccc2)CC1)Cn1c2ccccc2c2ccccc21 (stereo unspecified),13,87,0,4,8,0
